Calls of active or inactive are those of the source. No cut-off for these calls is given here.
How the values were obtained:
[1] = Displacement of [35S]TBPS from GABA-A receptor picrotoxin binding site in rat brain cortical membranes after 2 hrs by scintillation counting; type: cell membranes, Membrane
Oocyte [2] = experiment: Modulation of rat GABA-A alpha1beta2gamma2L receptor expressed in Xenopus oocytes assessed as increase of GABA-induced chloride current at 0.1 uM by two electrode voltage-clamp method relative to control; type: cell-based
Summary of the method: (§1)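 Two-electrode recording of GABA currents in Xenopus oocytes expressing rat α1β2γ2L GABA-A receptors. The control current was evoked with 2 μM GABA, then compound was co-applied at 0.1, 1 or 10 μM. Each value is the current with compound divided by the current without it, from at least four oocytes (SEM, N ≥ 4).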

Oocyte [3] = experiment: Modulation of rat GABA-A alpha1beta2gamma2L receptor expressed in Xenopus oocytes assessed as increase of GABA-induced chloride current at 1 uM by two electrode voltage-clamp method relative to control; type: cell-based; summary of the method: as §1
Oocyte [4] = experiment: Modulation of rat GABA-A alpha1beta2gamma2L receptor expressed in Xenopus oocytes assessed as increase of GABA-induced chloride current at 10 uM by two electrode voltage-clamp method relative to control; type: cell-based; summary of the method: as §1
Xenopus laevis [5] = experiment: Anesthetic effect on prelimb-bud stage of Xenopus laevis tadpole assessed as loss of righting reflex; type: functional, organism-based
Summary of the method: (§2)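 Behavioural reflex end points in tadpoles, with 10 animals at each of five or more concentrations. The highest concentration tested was 10 μM, and "none" means no reflex was lost at that level. EC50 was taken for each reflex, with error given as standard error of the mean.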

Oocyte [6] = experiment: Modulation of rat GABA-A alpha1beta2gamma2L receptor expressed in Xenopus oocytes assessed as increase of chloride current at 10 uM by two electrode voltage-clamp method relative to GABA; type: cell-based
Summary of the method: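 Direct gating test on oocytes expressing rat α1β2γ2L GABA-A receptors. Compound was applied alone at 10 μM with no GABA. The current is expressed as compound-only current divided by the current to 2 μM GABA, from at least four oocytes (SEM).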

Xenopus laevis [7] = experiment: Anesthetic effect on prelimb-bud stage of Xenopus laevis tadpole assessed as loss of swimming reflex at 10 uM; type: functional, organism-based
Summary of the method: (§3)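 Swimming-reflex scoring in tadpoles at single bath concentrations of 3 μM and 10 μM. Results are reported as whether the tadpoles kept or lost the reflex at each concentration.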

Xenopus laevis [8] = experiment: Anesthetic effect on prelimb-bud stage of Xenopus laevis tadpole assessed as loss of swimming reflex at 3 uM; type: functional, organism-based; summary of the method: as §3
Xenopus laevis [9] = experiment: Anesthetic effect on prelimb-bud stage of Xenopus laevis tadpole assessed as loss of swimming reflex; type: functional, organism-based; summary of the method: as §2
Oocyte [10] = experiment: Modulation of rat GABA-A alpha1beta2gamma2L receptor expressed in Xenopus oocytes assessed as increase of GABA-induced chloride current by two electrode voltage-clamp method relative to control; type: cell-based; summary of the method: as §1

C[C@]12CC[C@@H](O)C[C@@H]1CC[C@@H]1[C@@H]2C(=O)C[C@]2(C)C(C#N)=CC[C@@H]12
IC50 [1]: 0.361 µM
fold change (FC) (Oocyte [2]): 1.49
fold change (FC) (Oocyte [3]): 4.07
fold change (FC) (Oocyte [4]): 23.8
EC50 (Xenopus laevis [5]): 1.04 µM
fold change (FC) (Oocyte [6]): 0.21
Activity (Xenopus laevis [7]): Active
Activity (Xenopus laevis [8]): inactive
EC50 (Xenopus laevis [9]): 5.48 µM

CC(=O)C1=CC[C@H]2[C@@H]3CC[C@H]4C[C@H](O)CC[C@]4(C)[C@H]3C(=O)C[C@]12C
IC50 [1]: 2.22 µM
fold change (FC) (Oocyte [2]): 0.94
fold change (FC) (Oocyte [3]): 0.97
fold change (FC) (Oocyte [4]): 1.87
EC50 (Xenopus laevis [5]): > 10 µM
fold change (FC) (Oocyte [6]): 0.08
Activity (Xenopus laevis [7]): inactive

CC(=O)[C@H]1CC[C@H]2[C@@H]3CC[C@H]4C[C@H](O)CC[C@]4(C)[C@H]3C(=O)C[C@]12C [ALFAXALONE]
Activity (Oocyte [10]): Dose-dependent effect
fold change (FC) (Oocyte [2]): 2.91
fold change (FC) (Oocyte [3]): 4.7
fold change (FC) (Oocyte [4]): 19.6
EC50 (Xenopus laevis [5]): 1.12 µM
fold change (FC) (Oocyte [6]): 0.11
Activity (Xenopus laevis [7]): Active
Activity (Xenopus laevis [8]): inactive
EC50 (Xenopus laevis [9]): 5.48 µM

C[C@]12CC[C@@H](O)C[C@@H]1CC[C@H]1[C@@H]3CC[C@H](C#N)[C@@]3(C)CC(=O)[C@@H]12
IC50 [1]: 0.19 µM
fold change (FC) (Oocyte [2]): 1.12
fold change (FC) (Oocyte [3]): 4.59
fold change (FC) (Oocyte [4]): 21.1
EC50 (Xenopus laevis [5]): 0.72 µM
fold change (FC) (Oocyte [6]): 0.14
Activity (Xenopus laevis [7]): Active
Activity (Xenopus laevis [8]): inactive
EC50 (Xenopus laevis [9]): 5.48 µM

— ChEMBL document CHEMBL1799976, “Neurosteroid analogues. 15. A comparative study of the anesthetic and GABAergic actions of alphaxalone, Δ16-alphaxalone and their corresponding 17-carbonitrile analogues” (Bioorg Med Chem Lett, 2010)
